# An excerpt weighted towards active compounds, which were near 2.3% of everything screened.
# TRPC4 agonist = activators of mouse TRPC4 channel, primary screen, Fluo4 calcium, HEK293 TRPC4beta/mu-opioid cells; Short transient receptor potential channel 4 (Mus musculus), Q9QUQ5; Fluo4 calcium fluorescence; hits give high values; B-score at 10 µM; actives 0.49% (n = 310,000); AID 2237, 2010;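 active means B-score above 5 SD of library B-scores, and initial fluorescence ratio not above library mean plus 5 SD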;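 further: positive B-score marks a calcium rise read as TRPC4 activation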
# Target sequence (Q9QUQ5 whole entry, looked up): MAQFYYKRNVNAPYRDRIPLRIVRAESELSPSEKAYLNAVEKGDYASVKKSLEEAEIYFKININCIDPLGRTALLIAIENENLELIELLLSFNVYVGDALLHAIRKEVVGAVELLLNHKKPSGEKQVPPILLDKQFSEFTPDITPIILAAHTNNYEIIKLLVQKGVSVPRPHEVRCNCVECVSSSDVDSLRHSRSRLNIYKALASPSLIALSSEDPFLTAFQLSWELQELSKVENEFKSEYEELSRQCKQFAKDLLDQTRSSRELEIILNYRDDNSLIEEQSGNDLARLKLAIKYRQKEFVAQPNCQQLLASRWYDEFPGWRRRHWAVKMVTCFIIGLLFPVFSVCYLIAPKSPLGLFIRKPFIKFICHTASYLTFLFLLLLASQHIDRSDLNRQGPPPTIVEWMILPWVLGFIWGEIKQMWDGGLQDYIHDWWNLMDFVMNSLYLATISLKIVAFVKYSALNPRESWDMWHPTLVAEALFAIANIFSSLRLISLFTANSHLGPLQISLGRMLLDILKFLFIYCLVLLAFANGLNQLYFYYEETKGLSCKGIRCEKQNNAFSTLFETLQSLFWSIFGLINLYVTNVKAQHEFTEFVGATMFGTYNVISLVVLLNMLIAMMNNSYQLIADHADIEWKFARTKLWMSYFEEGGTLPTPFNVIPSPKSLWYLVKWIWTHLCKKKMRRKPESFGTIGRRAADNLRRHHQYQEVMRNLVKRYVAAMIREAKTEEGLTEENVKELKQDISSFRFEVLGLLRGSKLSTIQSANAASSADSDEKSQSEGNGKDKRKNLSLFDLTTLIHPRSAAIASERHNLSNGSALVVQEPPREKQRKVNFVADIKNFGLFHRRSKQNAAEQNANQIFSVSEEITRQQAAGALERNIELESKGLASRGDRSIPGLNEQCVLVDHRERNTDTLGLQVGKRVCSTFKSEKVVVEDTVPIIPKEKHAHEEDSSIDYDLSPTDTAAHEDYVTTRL
#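 Technique: kinetic Fluo4 calcium fluorescence; Test system: TRPC4beta and mu-opioid receptor HEK293 stable cells; Measure: B-scored integrated calcium fluorescence ratio; Benchmarks: low control buffer alone, high control maximal DAMGO; Schedule: 45 min room-temperature Fluo4 loading, 110 s read.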
# TRPC6 activator = mouse TRPC6 channel activators, primary screen, cell-based, HEK293, membrane potential dye; Short transient receptor potential channel 6 (Mus musculus), Q61143; HEK293-TRPC6 membrane potential dye fluorescence; hits give high values; actives 0.13% (n = 310,000); B-score at 10 µM;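 active means B-score of the integrated fluorescence ratio above library mean plus 3 SD, and starting fluorescence ratio within library mean plus 5 SD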;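 further: higher score means more depolarization so channel activation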
# TRPC4 PAM = positive allosteric modulators of TRPC4, primary screen, cell-based, mouse TRPC4beta, HEK293 mu-opioid, Fluo-4 calcium. Short transient receptor potential channel 4 (Mus musculus), Q9QUQ5. DAMGO EC20, Fluo-4 Ca2+ flux; hits give high values. B-score at 10 µM. actives 0.42% (n = 310,000). AID 2227, 2009;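 active means B-score of calcium response area above 5 SD of library B-scores, with initial fluorescence ratio within 5 SD of library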;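 further: B-score of integrated fluorescence ratio over time as area under calcium response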
# TRPC4 block = inhibitors of mouse TRPC4 channel, primary screen, Fluo4 calcium, HEK293 TRPC4beta/mu-opioid cells; DAMGO-evoked Fluo4 calcium flux; hits give low values; B-score at 10 µM; actives 0.39% (n = 300,000);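 active means B-score over 3 SD under the library average, no early fluorescence shift, positive overall ratio signal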
#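 material = TRPC4beta/mu-opioid receptor HEK293 cell line | probe or stimulus = sequential submaximal and maximal DAMGO stimulation | compound dosing = one concentration per compound | measured by = Fluo4 Ca2+ flux fluorescence | evaluation = integrated fluorescence ratio relative to baseline, converted to per-well B score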
# TRPC6 inh = mouse TRPC6 channel inhibitors, primary screen, cell-based, HEK293, membrane potential dye. B-score at 10 µM. ACh-evoked depolarization; hits give low values. Short transient receptor potential channel 6 (Mus musculus), Q61143. actives 1.1% (n = 310,000). AID 2553, 2010;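 active means B-score under library mean minus 3 SD, initial fluorescence not abnormally high, positive integrated signal ratio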;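 further: B-score derived from integrated fluorescence ratio over the kinetic read; more negative B-score means stronger inhibition of depolarization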
# TRPC4 sel inh 2 = mouse TRPC4 off-target activity of TRPC6 inhibitors, second screen. shares compounds with TRPC6 inh. HEK293 TRPC4/MOR, membrane potential dye fluorescence; channel activated by saturating DAMGO dose. inhibition, % at 10 µM. actives 42% (n = 920);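 active means compounds whose fluorescence signal differed from control wells by over 3 SD, either direction, in both duplicate plates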
# TRPC4 spec = mouse TRPC4 modulation by TRPC6 hits, confirmation, selectivity assay for TRPC6 inhibitor project, cell-based, HEK293 TRPC4/mu-opioid, membrane potential dye; AID 2777, 2010; activity change, negative = inhibition, % at 10 µM; shares compounds with TRPC6 inh; membrane potential fluorescence; actives 61% (n = 920);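 active means rise or fall in signal beyond 3 SD of buffer-only wells in both replicate plates, either sign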;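 further: integrated kinetic ratio of fluorescence range over baseline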
# HEK293 MPD ctr 2-1 = nonspecific membrane potential effects, parental HEK293, confirmation, counter-screen for TRPC6 inhibitor project, cell-based, second counter screen. shares compounds with TRPC6 inh. parental HEK293 membrane potential dye fluorescence; maximal acetylcholine challenge after compound addition. signal change vs control, % at 10 µM. actives 31% (n = 920). AID 2779, 2010;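 active means membrane potential signal moving either way by over 3 SD of the maximum-effect control, in both duplicate plates, meaning non-specific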
# HEK293 MPD ctr-1 = membrane potential modulation in parental HEK293, confirmation, counter-screen for TRPC6 inhibitor project, cell-based. actives 60% (n = 920). membrane potential signal change, % at 10 µM. AID 2780, 2010. shares compounds with TRPC6 inh. parental HEK293 membrane potential dye fluorescence;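 active means membrane potential signal shifting up or down by more than 3 SD of buffer-only wells, on both duplicate plates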
# HEK293 MPD ctr-2 = parental HEK293 membrane potential modulation, confirmation, counter-screen for TRPC6 modulator project, cell-based; shares compounds with TRPC6 inh; membrane potential dye fluorescence; membrane potential signal change, % at 10 µM; actives 51% (n = 2,400);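 active means membrane potential signal moves up or down beyond 5 SD from buffer-only wells, on both duplicate plates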
# HEK293 MPD ctr 2-2 = parental HEK293 nonspecific activity of TRPC6 modulators, second screen; shares compounds with TRPC6 inh; membrane potential dye fluorescence; after compound, maximal acetylcholine stimulation; inhibition, % at 10 µM; AID 488926; actives 14% (n = 2,400);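 active means membrane potential signal drops by more than 5 SD from the mean control signal, in both duplicate plates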;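 further: plate controls were acetylcholine ECmax control wells for no effect and buffer only wells for full effect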
# TRPC4 ctr mod = TRPC4 modulation by TRPC6 hit compounds, confirmation, selectivity assay for TRPC6 modulator project, cell-based, HEK293 TRPC4/mu-opioid, membrane potential dye, mouse. AID 488927, 2010. actives 69% (n = 2,400). shares compounds with TRPC6 inh. percent change from control (negative = decrease, positive = increase), % at 10 µM. membrane potential fluorescence;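 active means membrane potential signal moved up or down beyond 5 SD of buffer control wells, in both duplicate plates, actives on both sides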;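 further: plate controls were assay buffer wells for no effect and DAMGO maximal-effect wells for full effect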
# TRPC4 ctr inh 2 = second selectivity test of TRPC6 modulators against mouse TRPC4. shares compounds with TRPC6 inh. HEK293 TRPC4/mu-opioid, membrane potential dye fluorescence; stimulated with maximal-effect DAMGO. inhibition, % at 10 µM. actives 55% (n = 2,400). AID 488928;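 active means drop in membrane potential signal beyond 5 SD of the control wells in both duplicate plates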;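 further: TRPC4 counter screen for TRPC6 hits run under conditions tuned for TRPC6 not TRPC4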
# TRPC6 inh conf = mouse TRPC6 channel inhibitors, confirmation, HEK293 cells, membrane potential dye, duplicate; shares compounds with TRPC6 inh; ACh-evoked depolarization; inhibition, % at 10 µM; actives 43% (n = 3,300); AID 488960, 2010;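 active means fluorescence ratio falls more than 5 SD below the full-stimulation control mean, in both duplicate runs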;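 further: integrated fluorescence ratio of peak minus minimum over baseline after agonist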
# TRPC6 act conf = mouse TRPC6 channel activators, confirmation, HEK293 cells, membrane potential dye, duplicate; actives 11% (n = 2,800); HEK293-TRPC6 membrane potential dye fluorescence, FDSS; activation, % at 10 µM; shares compounds with TRPC6 inh;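 active means ratio signal rise beyond 5 SD above unstimulated control wells' mean, seen in both duplicate runs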;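 further: plate controls were buffer EC0 wells for no effect and acetylcholine ECmax response for full effect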
# Starred values were filed as active, the others as inactive; i = inactive; . = no result shown; + = active, no number.
SMILES,TRPC4 agonist,TRPC6 activator,TRPC4 PAM,TRPC4 block,TRPC6 inh,HEK293 MPD ctr-2,HEK293 MPD ctr 2-2,TRPC4 ctr mod,TRPC4 ctr inh 2,TRPC6 inh conf,TRPC6 act conf,others
CCOc1cc(/C=C(/C#N)C(=O)Nc2ccc(O)cc2)cc(Br)c1O,43*,28*,i,i,-9.7*,831%*,194%*,114%*,29%*,i,177%*,
Cc1noc(C)c1CSc1ccccc1C(=O)N1CCN(c2ccccc2)CC1,i,i,i,i,-6.9*,.,.,.,.,i,.,TRPC4 sel inh 2=i;TRPC4 spec=16%*;HEK293 MPD ctr 2-1=i;HEK293 MPD ctr-1=8.9%*
COc1ccc(-n2c(C)cc(C(=O)Cn3nnc4ccccc4c3=O)c2C)cc1,i,i,i,i,i,.,.,.,.,.,.,
Clc1ccc(OCCCn2cncn2)cc1Cl,i,i,i,i,i,.,.,.,.,.,.,
CCCCCOc1ccc(CSC(=N)N)cc1[N+](=O)[O-],i,i,i,i,-7.6*,.,.,.,.,80%*,i,TRPC4 sel inh 2=46%*;TRPC4 spec=i;HEK293 MPD ctr 2-1=i;HEK293 MPD ctr-1=-130%*
O=C(CCc1ccccc1)c1c(O)cc(O)cc1O,i,i,i,i,-5.6*,-84%*,i,-20%*,74%*,50%*,i,
Cc1cccc(N2CCN(C(=O)CSc3nc4ccccc4nc3N3CC(C)OC(C)C3)CC2)c1C (configuration not stated),i,i,i,i,i,.,.,.,.,.,.,
O=C(COc1cccnc1[N+](=O)[O-])c1ccc(Cl)s1,i,i,i,i,i,.,.,.,.,.,.,
O=C(/C=C/NNC(=O)c1ccccc1)c1ccccc1,i,i,i,i,-6.2*,i,i,i,i,i,i,
COc1ccc(C2NC(=O)NC(O)(C(F)(F)F)C2C(=O)c2ccc(C)cc2)cc1 (configuration not stated),i,i,i,i,-9.6*,.,.,.,.,65%*,i,TRPC4 sel inh 2=i;TRPC4 spec=i;HEK293 MPD ctr 2-1=14%*;HEK293 MPD ctr-1=i
Cc1ccc2nc(N(CCCN(C)C)C(=O)c3ccc(Br)s3)sc2c1,i,i,i,i,i,.,.,.,.,.,.,
C=C(C)CSc1nc2sc3c(c2c(=O)n1C1CCCCC1)CCN(C)C3,i,i,i,i,-7.5*,i,i,-20%*,i,i,i,
CCn1c2ccccc2c2cnc(N=CN(C)C)c(C#N)c21,i,i,i,i,i,.,.,.,.,.,.,
O=C(C1=C[C@@H](c2ccc(C(F)(F)F)cc2)C[C@@H](OCCCCO)O1)N1CCOCC1,i,i,i,i,i,.,.,.,.,.,.,
O=C(COc1ccc2c(c1)oc(=O)c1ccccc12)NCC1CCC(C(=O)O)CC1 (configuration not stated),i,i,i,i,i,.,.,.,.,.,.,
CCN(CC)C(=O)COCc1cc(-c2ccc3c(c2)OCO3)on1,i,i,i,i,-7*,.,.,.,.,i,i,TRPC4 sel inh 2=i;TRPC4 spec=i;HEK293 MPD ctr 2-1=i;HEK293 MPD ctr-1=i
Cc1nonc1NC(=O)CSc1ccccn1,i,i,i,i,-5.7*,i,i,i,i,i,i,
CCCN(CC1CC1)C(=O)CCc1nnc(CCc2c[nH]c3ccccc23)o1,i,i,i,i,-6.8*,.,.,.,.,i,i,TRPC4 sel inh 2=i;TRPC4 spec=2.7%*;HEK293 MPD ctr 2-1=i;HEK293 MPD ctr-1=0.9%*
Cc1ccn2c(=O)c(C(=O)NCCCN3CCCC3=O)c(O)nc2c1,i,i,i,i,-5.5*,-316%*,i,-45%*,i,i,i,
Cc1cc2c(s1)Nc1ccccc1N=C2N1CCN(C)CC1,i,i,i,i,-6*,i,i,i,i,58%*,i,
O=C(O)C(Cc1ccccc1)N1C(=O)/C(=C/c2ccccc2)SC1=S (configuration not stated),i,i,i,i,i,.,.,.,.,.,.,
Cc1sc(NC(=O)c2sc3nc4c(C)cccc4cc3c2N)c(C#N)c1C,i,13*,i,i,i,i,i,13%*,i,i,i,

# Screening results (PubChem BioAssay)
